# Assay results as given in ChEMBL document CHEMBL4270548, “Discovery of a potent glucokinase activator with a favorable liver and pancreas distribution pattern for the treatment of type 2 diabetes mellitus” (Eur J Med Chem, 2018).
# The source made the active and inactive calls. No cut-off for these calls is given here.
# Assays:
# [1] = biological target: T1, Hexokinase-4 (Homo sapiens) (UniProt P35557); experiment: Activation of human glucokinase assessed as conversion of D-glucose to D-glucose-6-phosphate at 10 uM preincubated for 10 mins followed by 5 mM glucose addition measured for 5 mins at 30 secs time interval by G6PDH/NADP coupled assay relative to control
# T1 sequence (whole entry): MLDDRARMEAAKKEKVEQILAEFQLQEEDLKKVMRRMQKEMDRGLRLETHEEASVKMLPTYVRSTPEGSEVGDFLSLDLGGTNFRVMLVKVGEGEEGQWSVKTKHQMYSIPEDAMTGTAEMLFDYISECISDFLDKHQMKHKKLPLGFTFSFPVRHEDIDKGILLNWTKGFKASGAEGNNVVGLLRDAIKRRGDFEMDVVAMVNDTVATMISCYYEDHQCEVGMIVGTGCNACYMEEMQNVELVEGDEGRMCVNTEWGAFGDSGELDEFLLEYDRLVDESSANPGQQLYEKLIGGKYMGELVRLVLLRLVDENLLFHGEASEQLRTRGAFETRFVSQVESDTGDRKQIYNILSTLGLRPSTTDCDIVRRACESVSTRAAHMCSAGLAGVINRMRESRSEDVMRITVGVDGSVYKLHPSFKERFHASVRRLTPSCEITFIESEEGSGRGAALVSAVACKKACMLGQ
# Procedure, shortened: (§1)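 Human GK in 25 mM HEPES pH 7.1, 25 mM KCl, 2 mM MgCl2, 1 mM NADP, 1 mM DTT, 2 U/mL G6PDH and 5 mM D-glucose. Compound at 10 µM preincubated 10 min at room temperature. Started with 20 mM ATP (added stock). A340 read every 30 s for 5 min, slope from the first 3 min. Fold over DMSO, or relative scale (DMSO 0, 10 µM reference activator 1). Mean ± SEM, n = 3.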
# [2] = biological target: T1, Hexokinase-4 (Homo sapiens); experiment: Activation of human glucokinase assessed as conversion of D-glucose to D-glucose-6-phosphate at 10 uM preincubated for 10 mins […] measured for 5 mins at 30 secs time interval by G6PDH/NADP coupled assay relative to RO0281675; procedure, shortened: as §1
# hERG (KCNH2) = hERG (KCNH2) (Homo sapiens, UniProt Q12809); experiment: Inhibition of [3H]-dofetilide binding to human ERG expressed in HEK293 cell membranes at 30 uM after 1 hr by scintillation proximity assay relative to control; conditions: HEK293 cell membranes that express hERG, probe [3H]-dofetilide
# Procedure, shortened: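 hERG-HEK293 membranes with 10 nM final [3H]-dofetilide and poly-L-lysine SPA beads in 50 mM Tris-Cl, 1.0 mM MgCl2, 10 mM KCl, pH 7.4. Shaken 1 h, beads settled 3 h, then scintillation counting. Normalized to DMSO (0%) and E-4031 (100% inhibition). Single-point at 30 µM, mean ± SEM, n = 3.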
# Mus musculus [3] = experiment: Antidiabetic activity in C57BL/6J mouse assessed as reduction in blood glucose AUC (0 to 120 mins) at 30 mg/kg, po dosed 30 minutes prior to glucose challenge by OGTT relative to control; assay type: functional; design: scale not given: the % may be the effect or the level left
# Procedure, shortened: (§2)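 Fasted male C57BL/6J or ob/ob mice (8 weeks, n = 8/group) dosed orally in 0.5% methylcellulose 15 or 30 min before a 2 g/kg oral glucose load. Tail vein glucose measured by glucometer at −15 or −30, 0, 20, 40, 60, 90 and 120 min. Incremental glucose AUC0-120 min compared with vehicle. Mean ± SEM, Dunnett's test.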
# [4] = Aqueous solubility of the compound in phosphate buffered saline at pH 7.4 at 8 to 2000 uM by nephelometric method; assay type: physicochemical
# Procedure, shortened: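 Compound serial dilutions (8 µM–2 mM, before addition to buffer) transferred into PBS pH 7.4 (5 µL into 95 µL). Solubility read by nephelometry. Only wells with blank below mean blank + 2SD were used.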
# Mus musculus [5] = experiment: Antidiabetic activity in po dosed C57BL/6J mouse assessed as reduction in blood glucose level administered 15 mins prior to glucose challenge measured up to 120 mins post dose by OGTT; assay type: functional, organism-based; procedure, shortened: as §2
# [6] = Cmax in mouse at 30 mg/kg, po administered as single dose by LC/MS/MS analysis; conditions: in vivo
# Mus musculus [7] = experiment: Antidiabetic activity in po dosed ob/ob mouse assessed as reduction in blood glucose level administered for 15 to 30 mins prior to glucose challenge measured up to 120 mins post dose by OGTT; assay type: functional, organism-based; procedure, shortened: as §2
# Mus musculus [8] = experiment: Antidiabetic activity in ob/ob mouse assessed as reduction in plasma glucose level at 10 to 30 mg/kg, po bid administered for 14 days measured at post last dose by glucometric method; assay type: functional, organism-based
# Procedure, shortened: (§3)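 Male ob/ob mice (9 weeks) dosed orally twice daily for 4 weeks, vehicle 0.5% MC. Plasma glucose measured by portable glucometer at 2 and 4 weeks. Liver TG assessed at the end of treatment. Mean ± SEM (n = 10), Dunnett's test versus vehicle.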
# Mus musculus [9] = experiment: Antidiabetic activity in ob/ob mouse assessed as reduction in plasma glucose level at 10 to 30 mg/kg, po bid administered for 28 days measured at post last dose by glucometric method; assay type: functional, organism-based; procedure, shortened: as §3
# Mus musculus [10] = experiment: Antidiabetic activity in po dosed C57BL/6J mouse assessed as reduction in blood glucose level administered for 15 to 30 mins prior to glucose challenge measured up to 120 mins post dose by OGTT; assay type: functional, organism-based; procedure, shortened: as §2
# Mus musculus [11] = experiment: Antidiabetic activity in C57BL/6J mouse assessed as increase in insulin secretion at 100 mg/kg, po measured up to 60 mins by ELISA; assay type: functional, organism-based
# Procedure, shortened: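 Male C57BL/6J mice (8 weeks) fasted 2 h, then dosed orally at time 0 (n = 8/group). Tail vein insulin measured at 0, 30 and 60 min by ultra-sensitive mouse insulin ELISA. Mean ± SEM, Dunnett's test.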
# hERG (KCNH2), sequence (Q12809 whole entry): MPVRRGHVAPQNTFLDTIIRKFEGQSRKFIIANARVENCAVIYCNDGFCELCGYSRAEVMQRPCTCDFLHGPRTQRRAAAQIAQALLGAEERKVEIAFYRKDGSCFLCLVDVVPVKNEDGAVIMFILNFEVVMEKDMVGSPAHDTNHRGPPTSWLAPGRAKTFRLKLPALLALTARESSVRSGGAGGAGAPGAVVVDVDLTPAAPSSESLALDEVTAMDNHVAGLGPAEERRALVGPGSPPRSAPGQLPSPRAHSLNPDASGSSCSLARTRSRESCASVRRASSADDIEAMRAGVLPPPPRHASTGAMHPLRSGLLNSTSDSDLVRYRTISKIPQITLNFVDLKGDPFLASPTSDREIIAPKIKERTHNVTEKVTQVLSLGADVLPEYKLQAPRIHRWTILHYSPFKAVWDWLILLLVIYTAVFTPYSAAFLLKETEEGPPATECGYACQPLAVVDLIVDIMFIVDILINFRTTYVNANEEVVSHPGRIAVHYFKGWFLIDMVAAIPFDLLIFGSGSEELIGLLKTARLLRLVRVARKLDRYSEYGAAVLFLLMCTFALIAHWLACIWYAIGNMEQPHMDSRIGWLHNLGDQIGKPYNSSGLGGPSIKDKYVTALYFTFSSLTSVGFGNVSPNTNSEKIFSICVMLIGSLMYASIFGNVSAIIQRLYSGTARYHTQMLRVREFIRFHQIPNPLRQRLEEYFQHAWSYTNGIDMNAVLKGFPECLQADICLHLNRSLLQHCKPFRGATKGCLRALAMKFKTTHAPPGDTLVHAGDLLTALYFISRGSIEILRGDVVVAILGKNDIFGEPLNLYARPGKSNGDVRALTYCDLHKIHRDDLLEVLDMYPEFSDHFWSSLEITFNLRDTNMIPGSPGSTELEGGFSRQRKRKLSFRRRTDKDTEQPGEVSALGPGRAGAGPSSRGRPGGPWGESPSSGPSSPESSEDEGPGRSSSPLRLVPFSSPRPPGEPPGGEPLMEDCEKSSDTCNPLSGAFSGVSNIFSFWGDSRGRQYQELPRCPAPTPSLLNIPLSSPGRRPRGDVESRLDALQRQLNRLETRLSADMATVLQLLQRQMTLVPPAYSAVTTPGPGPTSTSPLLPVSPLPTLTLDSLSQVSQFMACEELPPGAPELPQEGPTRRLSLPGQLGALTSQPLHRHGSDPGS
SMILES,fold change (FC) [1],fold change (FC) [2],solubility kinetic [4] [µM],"inhibition at 1 h, 30 µM (hERG (KCNH2)) [%]",other results
Cc1sc([C@@H]2CCCN2C(=O)CN(C)C)cc1C(=O)Nc1ncc(Cl)s1.Cl,10.4,0.65,7.81,101,Activity (Mus musculus [5]): Active; Cmax [6]: > 9 µM
Cc1sc(-c2ccccc2C(=O)NCCC(N)=O)cc1C(=O)Nc1nc2c(s1)CCC2,2.56,0.187,3.91,–,–
CCN(CC(=O)O)CC(=O)N1CCC[C@H]1c1cc(C(=O)Nc2ncc(F)s2)c(C)s1 [listing 1 of 2 here],8.6,0.87,–,–,Activity (Mus musculus [7]): Dose-dependent effect; Activity (Mus musculus [8]): Active; Activity (Mus musculus [9]): Active; Activity (Mus musculus [10]): Dose-dependent effect; Activity (Mus musculus [11]): Active
Cc1sc(-c2ccccc2C(=O)NCCO)cc1C(=O)Nc1nc2c(s1)CCC2,3.89,0.373,0.98,–,–
CCN(CC(=O)O)CC(=O)N1CCC[C@H]1c1cc(C(=O)Nc2ncc(F)s2)c(C)s1 [listing 2 of 2 here],–,–,–,-1,–
Cc1sc(-c2ccccc2C(=O)NCCc2nnn[nH]2)cc1C(=O)Nc1nc2c(s1)CCC2,0.84,-0.019,31.3,–,–
CC(=O)NCC(=O)N1CCCC1c1cc(C(=O)Nc2ncc(Cl)s2)c(C)s1 (stereo unspecified),5.32,0.395,–,3,–
Cc1sc(C2CCCN2C(=O)CN)cc1C(=O)Nc1nccs1 (stereo unspecified),3.67,0.293,7.81,–,–
Cc1sc([C@@H]2CCCN2C(=O)[C@H](C)N(C)CC(=O)O)cc1C(=O)Nc1ncc(F)s1,8.8,0.832,–,4,–
Cc1sc(C2CCCN2C(=O)CNCC(=O)O)cc1C(=O)Nc1ncc(Cl)s1 (stereo unspecified),4.75,0.438,–,28,–
Cc1sc(C2CCCN2C(=O)CN(C)CC(=O)O)cc1C(=O)Nc1ncc(Cl)s1.Cl (stereo unspecified),8.35,0.718,–,11,Activity (Mus musculus [3]): 82%
Cc1sc(N2CCCCC2=O)cc1C(=O)Nc1nc2c(s1)CCC2,2.96,0.235,0.98,–,–
CC(=O)N1CCCC1c1cc(C(=O)Nc2nc3c(s2)CCC3)c(C)s1 (stereo unspecified),2.53,0.187,7.81,–,–
Cc1sc(C2CCCN2C(=O)CN(C)CC(=O)O)cc1C(=O)Nc1ncc(F)s1 (stereo unspecified),6.92,0.71,–,-6,–
Cc1sc(C2CCCN2C(=O)CN(C)C)cc1C(=O)Nc1ncc(Cl)s1 (stereo unspecified),6.81,0.598,3.91,–,–

# Second part, led by results:
fold change (FC) [1],fold change (FC) [2],solubility kinetic [4] [µM],SMILES,"inhibition at 1 h, 30 µM (hERG (KCNH2)) [%]",other results
4.89,0.466,–,Cc1sc(C2CCCN2C(=O)CN(C)CCC(=O)O)cc1C(=O)Nc1ncc(F)s1.Cl (stereo unspecified),17,Activity (Mus musculus [3]): 47%
4.31,0.428,1.95,Cc1sc(-c2ccccc2C(=O)NCCN(C)C)cc1C(=O)Nc1nc2c(s1)CCC2,–,–
4.99,0.381,1.95,Cc1sc([C@H]2CCCN2C(=O)CN(C)C)cc1C(=O)Nc1ncc(Cl)s1.Cl,–,–
6.95,0.619,–,Cc1sc(C2CCCN2C(=O)CN(C)CCCCC(=O)O)cc1C(=O)Nc1ncc(F)s1 (stereo unspecified),77,–
2.41,0.168,3.91,Cc1sc(N2CCCC2=O)cc1C(=O)Nc1nc2c(s1)CCC2,–,–
4.7,0.38,7.81,Cc1sc(C2CCCN2C(=O)CN(C)C)cc1C(=O)Nc1nccs1 (stereo unspecified),–,–
2.57,0.118,–,CC(=O)N(C)CC(=O)N1CCCC1c1cc(C(=O)Nc2ncc(Cl)s2)c(C)s1 (stereo unspecified),–,–
6.86,0.61,–,Cc1sc(C2CCCN2C(=O)CN(C)CCCC(=O)O)cc1C(=O)Nc1ncc(F)s1 (stereo unspecified),78,–
6.21,0.46,–,Cc1sc(C2CCCN2C(=O)CNS(C)(=O)=O)cc1C(=O)Nc1ncc(Cl)s1 (stereo unspecified),16,–
1.13,0.017,0.98,CC(=O)N1CCCCC1c1cc(C(=O)Nc2nc3c(s2)CCC3)c(C)s1 (stereo unspecified),–,–
2.86,0.175,15.6,Cc1sc(C2CCCN2C(=O)CCN)cc1C(=O)Nc1nccs1 (stereo unspecified),–,–
3.46,0.274,0.98,Cc1sc(C2CCCN2C(=O)CCN)cc1C(=O)Nc1nc2c(s1)CCC2 (stereo unspecified),–,–
3.24,0.168,–,Cc1sc(C2CCCN2C(=O)CN(C)S(C)(=O)=O)cc1C(=O)Nc1ncc(Cl)s1 (stereo unspecified),–,–
6.23,0.699,1.95,Cc1sc(-c2ccccc2C(N)=O)cc1C(=O)Nc1nc2c(s1)CCC2,–,Cmax [6]: < 1 µM
7.26,0.686,–,Cc1sc([C@@H]2CCCN2C(=O)CN(C)CCC(=O)O)cc1C(=O)Nc1ncc(F)s1,49,–
